Assay results taken from ChEMBL document CHEMBL3808334, “Synthesis and in vitro evaluation of novel triazine analogues as anticancer agents and their interaction studies with bovine serum albumin” (Eur J Med Chem, 2016).

Columns and labels:
Type in all cases: functional
[1] = Growth inhibition of human DU145 cells assessed as cell growth at 10^-4 M incubated for 48 hrs by sulforhodamine B assay; details: DU-145, 48 h, read-out: Activity
Outline: (§1)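 Cells seeded at 5,000–40,000/well according to doubling time and preincubated 24 h at 37 °C, 5% CO2. Time-zero plates were TCA-fixed. DMSO concentrate was diluted in medium with 50 µg/ml gentamicin to give five concentrations (10-fold or ½ log steps), then exposed 48 h. Cells were TCA-fixed, stained with 0.4% SRB and read at 515 nm. Percent growth was taken against time-zero and control; GI50, TGI and LC50 derived.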

[2] = Growth inhibition of human HCT116 cells incubated for 48 hrs by sulforhodamine B assay; details: HCT-116, 48 h; outline: as §1
[3] = Growth inhibition of human SF268 cells incubated for 48 hrs by sulforhodamine B assay; details: SF-268, 48 h
Outline: (§2)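 Cells were plated at 5,000–40,000 per well according to doubling time and preincubated 24 h at 37 °C in 5% CO2; time-zero plates were then TCA-fixed. Five concentrations (10-fold or ½-log dilutions, DMSO stock) were incubated 48 h. Cells were TCA-fixed, stained with 0.4% SRB and read at 515 nm. GI50 was taken where [(Ti−Tz)/(C−Tz)]×100 = 50.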

786-0 = assay: Growth inhibition of human 786-0 cells incubated for 48 hrs by sulforhodamine B assay; details: 786-0, 48 h
Outline: (§3)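 Five-dose assay: five concentrations from 10-fold or ½-log serial dilutions. Cells are plated at 5,000–40,000 per well according to doubling time, grown 24 h, then exposed 48 h at 37 °C, 5% CO₂. Fixed with cold 50% TCA (final addition) for 60 min at 4 °C and stained with 0.4% SRB in 1% acetic acid. Bound dye is solubilized in 10 mM Tris base and read at 515 nm. GI₅₀ is where [(Ti−Tz)/(C−Tz)]×100 = 50, with a time-zero plate as Tz.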

SN12C [4] = assay: Growth inhibition of human SN12C cells incubated for 48 hrs by sulforhodamine B assay; details: for CC50: read-out: pLC50 (the source's name) (converted); outline: as §2
MDA-MB-231 [5] = assay: Growth inhibition of human MDA-MB-231 cells incubated for 48 hrs by sulforhodamine B assay; details: MDA-MB-231, 48 h; outline: as §2
SK-MEL-5 = assay: Growth inhibition of human SK-MEL-5 cells assessed as cell growth at 10^-8 M incubated for 48 hrs by sulforhodamine B assay; details: SK-MEL-5, 48 h, read-out: Activity
[6] = Growth inhibition of human COLO205 cells assessed as cell growth at 10^-7 M incubated for 48 hrs by sulforhodamine B assay; details: COLO 205, 48 h, read-out: Activity; outline: as §1
[7] = Growth inhibition of human BT549 cells assessed as cell growth at 10^-5 M incubated for 48 hrs by sulforhodamine B assay; details: BT-549, 48 h, read-out: Activity; outline: as §3
[8] = Growth inhibition of human HCT15 cells assessed as cell growth at 10^-4 M incubated for 48 hrs by sulforhodamine B assay; details: HCT-15, 48 h, read-out: Activity; outline: as §1
[9] = Growth inhibition of human SNB19 cells assessed as cell growth at 10^-4 M incubated for 48 hrs by sulforhodamine B assay; details: SNB-19, 48 h, read-out: Activity
[10] = Growth inhibition of human OVCAR3 cells assessed as cell growth at 10^-7 M incubated for 48 hrs by sulforhodamine B assay; details: OVCAR-3, 48 h, read-out: Activity
[11] = Growth inhibition of human DU145 cells assessed as cell growth at 10 uM incubated for 48 hrs by sulforhodamine B assay; details: DU-145, 48 h, read-out: Activity
Outline: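 Primary screen at one dose (10 µM) across 60 human cancer cell lines. Readout was growth percent relative to untreated control and time-zero.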

MDA-MB-231 [12] = assay: Growth inhibition of human MDA-MB-231 cells assessed as cell growth at 10 uM incubated for 48 hrs by sulforhodamine B assay; details: MDA-MB-231, 48 h, read-out: Activity
ACHN = assay: Growth inhibition of human ACHN cells assessed as cell growth at 10^-7 M incubated for 48 hrs by sulforhodamine B assay; details: read-out: Activity; outline: as §3
HT-29 [13] = assay: Growth inhibition of human HT-29 cells assessed as cell growth at 10^-6 M incubated for 48 hrs by sulforhodamine B assay; details: HT-29, 48 h, read-out: Activity
[14] = Growth inhibition of human HCT116 cells assessed as cell growth at 10^-8 M incubated for 48 hrs by sulforhodamine B assay; details: HCT-116, 48 h, read-out: Activity; outline: as §1
HT-29 [15] = assay: Growth inhibition of human HT-29 cells assessed as cell growth at 10^-8 M incubated for 48 hrs by sulforhodamine B assay; details: HT-29, 48 h, read-out: Activity
[16] = Growth inhibition of human SW620 cells assessed as cell growth at 10^-8 M incubated for 48 hrs by sulforhodamine B assay; details: SW-620, 48 h, read-out: Activity
SN12C [17] = assay: Growth inhibition of human SN12C cells assessed as cell growth at 10^-6 M incubated for 48 hrs by sulforhodamine B assay; details: read-out: Activity
HT-29 [18] = assay: Growth inhibition of human HT-29 cells assessed as cell growth at 10^-5 M incubated for 48 hrs by sulforhodamine B assay; details: HT-29, 48 h, read-out: Activity
[19] = Growth inhibition of human SF268 cells assessed as cell growth at 10^-5 M incubated for 48 hrs by sulforhodamine B assay; details: SF-268, 48 h, read-out: Activity
A549 = assay: Growth inhibition of human A549/ATCC cells assessed as cell growth at 10 uM incubated for 48 hrs by sulforhodamine B assay; details: A549, 48 h, read-out: Activity
Outline: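 One-dose screen at 10 µM final. Cells are plated at 5,000–40,000 per well according to doubling time and preincubated 24 h at 37 °C, 5% CO₂. Compound (DMSO stock diluted in medium with 50 µg/ml gentamicin) is then added for 48 h. Growth percent is read by sulforhodamine B staining, absorbance at 515 nm.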

NCI-H522 = assay: Growth inhibition of human NCI-H522 cells assessed as cell growth at 10 uM incubated for 48 hrs by sulforhodamine B assay; details: NCI-H522, 48 h, read-out: Activity
[20] = read-out: LC50 (the source's name)
[21] = read-out: pLC50 (the source's name) (converted)

Fc1ccc(-c2nc(Nc3ccc(-c4nc5ccccc5[nH]4)cc3)nc(N3CCOCC3)n2)cc1
growth at 100 µM [1]: 8% | GI50 ([2]; read-out: GI50): 1.9 µM | CC50 [2, 20]: 6.56 µM | TGI ([2]; read-out: TGI): 3.53 µM | GI50 ([2]; read-out: pGI50 (converted)): 1.91 µM | CC50 [2, 21]: 6.61 µM | TGI ([2]; read-out: pTGI (converted)): 3.55 µM | GI50 ([3]; read-out: GI50): 2.82 µM | CC50 [3, 20]: > 100 µM | TGI ([3]; read-out: TGI): 26.5 µM | GI50 ([3]; read-out: pGI50 (converted)): 2.82 µM | CC50 [3, 21]: > 100 µM | TGI ([3]; read-out: pTGI (converted)): 26.3 µM | GI50 (786-0; read-out: GI50): 1.44 µM | CC50 (786-0; [20]): 7.24 µM | TGI (786-0; read-out: TGI): 3.23 µM | GI50 (786-0; read-out: pGI50 (converted)): 1.45 µM | CC50 (786-0; [21]): 7.24 µM | TGI (786-0; read-out: pTGI (converted)): 3.24 µM | LC50 (50% lethal concentration) (SN12C [4]): > 100 µM | GI50 (SN12C [4]; read-out: GI50): 3.19 µM | TGI (SN12C [4]; read-out: TGI): 23 µM | GI50 (SN12C [4]; read-out: pGI50 (converted)): 3.16 µM | CC50 (SN12C [4]): > 100 µM | TGI (SN12C [4]; read-out: pTGI (converted)): 22.9 µM | GI50 (MDA-MB-231 [5]; read-out: GI50): 1.63 µM | CC50 (MDA-MB-231 [5]; [20]): > 100 µM | TGI (MDA-MB-231 [5]; read-out: TGI): 4.76 µM | GI50 (MDA-MB-231 [5]; read-out: pGI50 (converted)): 1.62 µM | CC50 (MDA-MB-231 [5]; [21]): > 100 µM | TGI (MDA-MB-231 [5]; read-out: pTGI (converted)): 4.79 µM | growth at 0.01 µM (SK-MEL-5): 98% | growth at 0.1 µM [6]: 99% | growth at 10 µM [7]: -53% | growth at 100 µM [8]: -13% | growth at 100 µM [9]: 4% | growth at 0.1 µM [10]: 100% | growth at 10 µM [11]: 38.5% | growth at 10 µM (MDA-MB-231 [12]): 5.74% | growth at 0.1 µM (ACHN): 95% | growth at 1 µM (HT-29 [13]): 96% | growth at 0.01 µM [14]: 90% | growth at 0.01 µM (HT-29 [15]): 100% | growth at 0.01 µM [16]: 97% | growth at 1 µM (SN12C [17]): 89% | growth at 10 µM (HT-29 [18]): -35% | growth at 10 µM [19]: 3% | growth at 10 µM (A549): 11.2% | growth at 10 µM (NCI-H522): 11.9%

c1ccc2[nH]c(-c3ccc(Nc4nc(N5CCCCC5)nc(N5CCOCC5)n4)cc3)nc2c1
growth at 100 µM [1]: 8% | GI50 ([2]; read-out: GI50): 1.91 µM | CC50 [2, 20]: 7.88 µM | TGI ([2]; read-out: TGI): 3.87 µM | GI50 ([2]; read-out: pGI50 (converted)): 1.91 µM | CC50 [2, 21]: 7.94 µM | TGI ([2]; read-out: pTGI (converted)): 3.89 µM | GI50 ([3]; read-out: GI50): 3.21 µM | CC50 [3, 20]: > 100 µM | TGI ([3]; read-out: TGI): 20.1 µM | GI50 ([3]; read-out: pGI50 (converted)): 3.24 µM | CC50 [3, 21]: > 100 µM | TGI ([3]; read-out: pTGI (converted)): 20 µM | GI50 (786-0; read-out: GI50): 1.54 µM | CC50 (786-0; [20]): 6.68 µM | TGI (786-0; read-out: TGI): 3.21 µM | GI50 (786-0; read-out: pGI50 (converted)): 1.55 µM | CC50 (786-0; [21]): 6.61 µM | TGI (786-0; read-out: pTGI (converted)): 3.24 µM | LC50 (50% lethal concentration) (SN12C [4]): > 100 µM | GI50 (SN12C [4]; read-out: GI50): 5.4 µM | TGI (SN12C [4]; read-out: TGI): 53.2 µM | GI50 (SN12C [4]; read-out: pGI50 (converted)): 5.37 µM | CC50 (SN12C [4]): > 100 µM | TGI (SN12C [4]; read-out: pTGI (converted)): 53.7 µM | GI50 (MDA-MB-231 [5]; read-out: GI50): 2.5 µM | CC50 (MDA-MB-231 [5]; [20]): > 100 µM | TGI (MDA-MB-231 [5]; read-out: TGI): 7.52 µM | GI50 (MDA-MB-231 [5]; read-out: pGI50 (converted)): 2.51 µM | CC50 (MDA-MB-231 [5]; [21]): > 100 µM | TGI (MDA-MB-231 [5]; read-out: pTGI (converted)): 7.59 µM | growth at 0.01 µM (SK-MEL-5): 97% | growth at 0.1 µM [6]: 104% | growth at 10 µM [7]: -35% | growth at 100 µM [8]: -22% | growth at 100 µM [9]: -1% | growth at 0.1 µM [10]: 104% | growth at 10 µM [11]: 39% | growth at 10 µM (MDA-MB-231 [12]): 23.1% | growth at 0.1 µM (ACHN): 95% | growth at 1 µM (HT-29 [13]): 104% | growth at 0.01 µM [14]: 100% | growth at 0.01 µM (HT-29 [15]): 105% | growth at 0.01 µM [16]: 97% | growth at 1 µM (SN12C [17]): 100% | growth at 10 µM (HT-29 [18]): -36% | growth at 10 µM [19]: 5% | growth at 10 µM (A549): 13.9% | growth at 10 µM (NCI-H522): 9.25%
